Results on six molecules are retold here after ChEMBL document CHEMBL1944596, “7,8-dichloro-1-oxo-β-carbolines as a versatile scaffold for the development of potent and selective kinase inhibitors with unusual binding modes” (J Med Chem, 2012).

Broadly, the ΔTm is the change in melting temperature against a reference sample.

Experiment [1] deals with Serine/threonine-protein kinase 33 (Homo sapiens) (UniProt Q9BYT3). Nature of the experiment: Binding affinity to STK33 assessed as change in thermal denaturation at 10 uM by thermal stability shift assay. The method in brief:
(§1)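 Each compound was screened across a kinase panel by thermal stability shift assay. The read-out was the shift in protein melting temperature (ΔTm, in °C) relative to the unliganded kinase. A ΔTm of 4.0 °C served as the hit cutoff.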

Experiment [2] concerns the target Death-associated protein kinase 3 (Homo sapiens) (UniProt O43293). Kind of experiment: Binding affinity to N-terminus His6-tagged DAPK3 expressed in Escherichia coli BL21 (DE3) cells coexpressing pCOEX assessed as change in thermal denaturation at 10 uM by thermal stability shift assay. In a few lines: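 DAPK3 was expressed in E. coli grown in TB with kanamycin and chloramphenicol at 37 °C, cooled to 25 °C, and induced with 0.5 mM IPTG. Binding was read as thermal-shift ΔTm in °C.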

Experiment [3] deals with T1, Serine/threonine-protein kinase 17A (Homo sapiens) (UniProt Q9UEE5).
T1 sequence (whole entry): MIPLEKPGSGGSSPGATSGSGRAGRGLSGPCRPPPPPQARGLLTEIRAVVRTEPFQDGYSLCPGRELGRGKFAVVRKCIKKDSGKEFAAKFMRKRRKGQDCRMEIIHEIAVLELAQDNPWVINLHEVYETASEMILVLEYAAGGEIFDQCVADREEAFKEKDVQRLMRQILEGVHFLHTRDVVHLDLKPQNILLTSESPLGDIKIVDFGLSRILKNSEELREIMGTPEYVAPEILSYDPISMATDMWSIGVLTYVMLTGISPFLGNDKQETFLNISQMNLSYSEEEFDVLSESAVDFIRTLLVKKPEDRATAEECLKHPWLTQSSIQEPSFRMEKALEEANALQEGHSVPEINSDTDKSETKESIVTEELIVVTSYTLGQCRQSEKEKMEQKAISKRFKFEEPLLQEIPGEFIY
Kind of experiment: Binding affinity to DRAK1 assessed as change in thermal denaturation at 10 uM by thermal stability shift assay. In a few lines: as §1

The target in experiment [4] is Dual specificity protein kinase CLK4 (Homo sapiens) (UniProt Q9HAZ1). Nature of the experiment: Binding affinity to CLK4 assessed as change in thermal denaturation at 10 uM by thermal stability shift assay. The method in brief:
as §1

Experiment [5] has as its target Serine/threonine-protein kinase PLK1 (Homo sapiens) (UniProt P53350). Nature of the experiment: Binding affinity to PLK1 assessed as change in thermal denaturation at 10 uM by thermal stability shift assay. In a few lines: as §1
Experiment [6] concerns the target Glycogen synthase kinase-3 beta (Homo sapiens) (UniProt P49841). Nature of the experiment: Binding affinity to GSK3-beta assessed as change in thermal denaturation at 10 uM by thermal stability shift assay. The method in brief: as §1
Experiment [7] addresses Serine/threonine-protein kinase pim-3 (Homo sapiens, UniProt Q86V86). Kind of experiment: Binding affinity to PIM3 assessed as change in thermal denaturation at 10 uM by thermal stability shift assay. The method in brief:
as §1

For experiment [8], the target named is Protein kinase C gamma type (Homo sapiens) (UniProt P05129). Kind of experiment: Binding affinity to PKCgamma assessed as change in thermal denaturation at 10 uM by thermal stability shift assay. In a few lines:
as §1

Experiment [9] deals with Serine/threonine-protein kinase pim-1 (Homo sapiens, UniProt P11309). Kind of experiment: Binding affinity to PIM1 assessed as change in thermal denaturation at 10 uM by thermal stability shift assay. In a few lines: as §1
Sequence of Serine/threonine-protein kinase pim-1 (P11309 whole entry, looked up): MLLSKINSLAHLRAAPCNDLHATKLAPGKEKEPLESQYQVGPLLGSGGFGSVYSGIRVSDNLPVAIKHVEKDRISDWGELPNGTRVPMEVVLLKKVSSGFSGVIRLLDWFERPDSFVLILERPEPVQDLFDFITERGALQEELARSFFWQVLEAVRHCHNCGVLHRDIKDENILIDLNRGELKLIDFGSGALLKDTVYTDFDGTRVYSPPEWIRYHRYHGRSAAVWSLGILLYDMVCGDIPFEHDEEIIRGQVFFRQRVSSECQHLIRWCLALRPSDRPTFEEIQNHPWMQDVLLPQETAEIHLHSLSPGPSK
Experiment [10] deals with T2, Myosin light chain kinase family member 4 (Homo sapiens) (UniProt Q86YV6).
T2 sequence (whole entry): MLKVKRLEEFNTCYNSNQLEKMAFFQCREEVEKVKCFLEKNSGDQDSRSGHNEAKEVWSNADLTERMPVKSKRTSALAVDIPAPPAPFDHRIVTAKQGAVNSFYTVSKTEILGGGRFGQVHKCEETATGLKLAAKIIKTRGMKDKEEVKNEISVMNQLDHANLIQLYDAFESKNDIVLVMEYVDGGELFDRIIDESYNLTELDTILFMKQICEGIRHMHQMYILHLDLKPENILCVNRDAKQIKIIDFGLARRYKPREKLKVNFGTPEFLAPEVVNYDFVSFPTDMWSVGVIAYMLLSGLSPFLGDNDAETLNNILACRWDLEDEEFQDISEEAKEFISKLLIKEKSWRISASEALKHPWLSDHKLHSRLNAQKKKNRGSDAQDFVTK
Nature of the experiment: Binding affinity to SGK085 assessed as change in thermal denaturation at 10 uM by thermal stability shift assay. The method in brief:
as §1

The target of experiment [11] is T3, Dual specificity tyrosine-phosphorylation-regulated kinase 2 (Homo sapiens) (UniProt Q92630).
T3 sequence (whole entry): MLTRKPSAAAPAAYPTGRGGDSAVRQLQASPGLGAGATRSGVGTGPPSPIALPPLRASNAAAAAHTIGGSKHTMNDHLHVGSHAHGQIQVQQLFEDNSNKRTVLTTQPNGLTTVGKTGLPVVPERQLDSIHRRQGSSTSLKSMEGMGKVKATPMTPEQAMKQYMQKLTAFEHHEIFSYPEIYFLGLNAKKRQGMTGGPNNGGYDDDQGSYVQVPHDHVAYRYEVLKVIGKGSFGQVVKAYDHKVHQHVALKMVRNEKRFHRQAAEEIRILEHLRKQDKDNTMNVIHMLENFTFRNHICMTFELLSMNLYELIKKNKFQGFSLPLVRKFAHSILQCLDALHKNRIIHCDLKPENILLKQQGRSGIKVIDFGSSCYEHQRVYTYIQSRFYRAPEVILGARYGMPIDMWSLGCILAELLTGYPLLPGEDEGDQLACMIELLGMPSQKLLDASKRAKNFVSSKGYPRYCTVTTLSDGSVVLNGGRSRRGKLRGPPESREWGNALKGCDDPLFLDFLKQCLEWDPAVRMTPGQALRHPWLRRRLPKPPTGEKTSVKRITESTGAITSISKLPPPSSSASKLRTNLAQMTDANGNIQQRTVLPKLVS
Kind of experiment: Binding affinity to DYRK2 assessed as change in thermal denaturation at 10 uM by thermal stability shift assay. In a few lines: as §1

Experiment [12] deals with AP2-associated protein kinase 1 (Homo sapiens) (UniProt Q2M2I8). Kind of experiment: Binding affinity to AAK1 assessed as change in thermal denaturation at 10 uM by thermal stability shift assay. In a few lines:
as §1

The target in experiment [13] is Serine/threonine-protein kinase pim-2 (Homo sapiens, UniProt Q9P1W9). Kind of experiment: Binding affinity to PIM2 assessed as change in thermal denaturation at 10 uM by thermal stability shift assay. In a few lines: as §1
Sequence of Serine/threonine-protein kinase pim-2 (Q9P1W9 whole entry, looked up): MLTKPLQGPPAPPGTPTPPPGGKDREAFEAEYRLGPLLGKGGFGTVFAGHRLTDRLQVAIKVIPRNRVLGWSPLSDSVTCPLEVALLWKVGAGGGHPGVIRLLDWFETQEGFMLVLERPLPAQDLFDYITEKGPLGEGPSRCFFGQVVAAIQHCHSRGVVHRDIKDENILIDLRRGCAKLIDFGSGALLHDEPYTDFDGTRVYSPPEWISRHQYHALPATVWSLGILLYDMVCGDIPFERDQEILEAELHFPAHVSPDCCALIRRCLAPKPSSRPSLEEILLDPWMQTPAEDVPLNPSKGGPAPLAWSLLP
Experiment [14] deals with T4, Serine/threonine-protein kinase 17B (Homo sapiens) (UniProt O94768).
T4 sequence (whole entry): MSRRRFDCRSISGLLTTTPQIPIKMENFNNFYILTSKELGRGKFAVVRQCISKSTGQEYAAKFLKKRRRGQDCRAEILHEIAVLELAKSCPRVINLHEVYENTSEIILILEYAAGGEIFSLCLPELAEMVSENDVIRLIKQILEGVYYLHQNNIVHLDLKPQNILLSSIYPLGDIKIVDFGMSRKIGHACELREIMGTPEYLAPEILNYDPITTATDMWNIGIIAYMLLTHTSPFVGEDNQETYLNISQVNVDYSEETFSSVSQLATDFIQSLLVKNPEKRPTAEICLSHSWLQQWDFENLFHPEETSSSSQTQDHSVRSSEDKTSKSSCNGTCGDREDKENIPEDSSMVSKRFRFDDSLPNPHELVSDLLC
Kind of experiment: Binding affinity to DRAK2 assessed as change in thermal denaturation at 10 uM by thermal stability shift assay. The method in brief: as §1

Sequence of Serine/threonine-protein kinase 33 (Homo sapiens) (Q9BYT3 whole entry, looked up): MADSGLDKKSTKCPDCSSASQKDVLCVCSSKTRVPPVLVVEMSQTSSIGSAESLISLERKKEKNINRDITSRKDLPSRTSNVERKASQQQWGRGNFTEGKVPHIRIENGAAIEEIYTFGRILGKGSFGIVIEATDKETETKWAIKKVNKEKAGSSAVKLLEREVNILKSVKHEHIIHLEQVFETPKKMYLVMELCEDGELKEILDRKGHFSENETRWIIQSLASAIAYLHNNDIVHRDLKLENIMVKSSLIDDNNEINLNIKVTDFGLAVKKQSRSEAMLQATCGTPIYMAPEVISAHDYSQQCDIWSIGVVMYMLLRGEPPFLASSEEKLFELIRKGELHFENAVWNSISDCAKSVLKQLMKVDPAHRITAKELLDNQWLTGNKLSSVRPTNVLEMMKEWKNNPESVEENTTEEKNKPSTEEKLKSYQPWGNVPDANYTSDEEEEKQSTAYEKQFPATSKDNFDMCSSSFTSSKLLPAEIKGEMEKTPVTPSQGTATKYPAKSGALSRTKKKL
Sequence of Serine/threonine-protein kinase PLK1 (Homo sapiens) (P53350 whole entry): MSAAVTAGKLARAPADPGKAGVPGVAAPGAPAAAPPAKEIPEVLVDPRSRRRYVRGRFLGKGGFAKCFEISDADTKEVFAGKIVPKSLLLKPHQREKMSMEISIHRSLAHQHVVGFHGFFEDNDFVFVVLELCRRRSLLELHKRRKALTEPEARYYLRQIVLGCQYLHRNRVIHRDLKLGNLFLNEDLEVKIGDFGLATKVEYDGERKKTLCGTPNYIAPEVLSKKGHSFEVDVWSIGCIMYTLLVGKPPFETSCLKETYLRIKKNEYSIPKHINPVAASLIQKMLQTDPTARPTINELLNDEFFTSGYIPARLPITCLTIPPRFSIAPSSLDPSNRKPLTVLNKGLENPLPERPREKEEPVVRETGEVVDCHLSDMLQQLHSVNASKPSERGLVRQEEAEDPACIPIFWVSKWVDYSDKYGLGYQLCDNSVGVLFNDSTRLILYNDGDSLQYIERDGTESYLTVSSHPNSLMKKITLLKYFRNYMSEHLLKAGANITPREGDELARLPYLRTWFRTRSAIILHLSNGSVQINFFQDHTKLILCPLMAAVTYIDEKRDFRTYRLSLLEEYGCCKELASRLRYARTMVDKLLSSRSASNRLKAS
Sequence of Glycogen synthase kinase-3 beta (Homo sapiens) (P49841 whole entry, looked up): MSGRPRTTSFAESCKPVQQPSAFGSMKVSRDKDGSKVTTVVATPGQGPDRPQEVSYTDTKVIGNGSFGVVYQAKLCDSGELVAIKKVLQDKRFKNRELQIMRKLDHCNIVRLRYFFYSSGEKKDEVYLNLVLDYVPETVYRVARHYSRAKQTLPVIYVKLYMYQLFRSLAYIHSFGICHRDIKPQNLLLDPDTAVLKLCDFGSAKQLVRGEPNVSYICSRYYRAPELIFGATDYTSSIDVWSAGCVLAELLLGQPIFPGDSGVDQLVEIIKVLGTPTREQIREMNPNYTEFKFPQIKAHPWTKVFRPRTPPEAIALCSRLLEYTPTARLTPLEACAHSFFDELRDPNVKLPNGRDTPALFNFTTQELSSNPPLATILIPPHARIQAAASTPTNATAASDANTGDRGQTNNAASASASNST
Sequence of AP2-associated protein kinase 1 (Homo sapiens) (Q2M2I8 whole entry, looked up): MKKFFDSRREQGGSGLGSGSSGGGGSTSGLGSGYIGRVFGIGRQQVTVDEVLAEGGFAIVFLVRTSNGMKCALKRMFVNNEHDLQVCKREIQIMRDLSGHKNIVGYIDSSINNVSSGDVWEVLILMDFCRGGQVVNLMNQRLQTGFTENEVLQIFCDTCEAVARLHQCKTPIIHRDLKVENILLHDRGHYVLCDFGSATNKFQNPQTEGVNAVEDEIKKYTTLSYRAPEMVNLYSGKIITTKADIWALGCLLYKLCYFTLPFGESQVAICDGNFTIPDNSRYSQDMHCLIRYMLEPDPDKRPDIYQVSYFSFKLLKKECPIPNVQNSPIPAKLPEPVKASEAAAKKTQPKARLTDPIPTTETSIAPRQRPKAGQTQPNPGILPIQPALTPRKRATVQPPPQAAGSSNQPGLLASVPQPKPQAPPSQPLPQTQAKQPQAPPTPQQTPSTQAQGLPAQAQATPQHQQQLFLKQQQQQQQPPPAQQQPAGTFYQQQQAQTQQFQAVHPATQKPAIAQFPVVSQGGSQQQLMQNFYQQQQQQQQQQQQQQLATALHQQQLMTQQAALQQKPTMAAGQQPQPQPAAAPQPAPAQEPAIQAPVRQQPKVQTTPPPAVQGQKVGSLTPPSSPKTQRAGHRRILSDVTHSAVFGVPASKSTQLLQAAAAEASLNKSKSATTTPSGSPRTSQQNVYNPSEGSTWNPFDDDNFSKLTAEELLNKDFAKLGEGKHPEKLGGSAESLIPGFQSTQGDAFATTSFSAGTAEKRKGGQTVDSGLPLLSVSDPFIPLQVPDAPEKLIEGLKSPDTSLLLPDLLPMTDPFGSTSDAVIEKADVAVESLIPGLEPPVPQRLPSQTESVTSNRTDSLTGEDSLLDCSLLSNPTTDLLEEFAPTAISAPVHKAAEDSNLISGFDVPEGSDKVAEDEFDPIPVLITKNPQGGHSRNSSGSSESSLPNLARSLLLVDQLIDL
Sequence of Dual specificity protein kinase CLK4 (Homo sapiens) (Q9HAZ1 whole entry, looked up): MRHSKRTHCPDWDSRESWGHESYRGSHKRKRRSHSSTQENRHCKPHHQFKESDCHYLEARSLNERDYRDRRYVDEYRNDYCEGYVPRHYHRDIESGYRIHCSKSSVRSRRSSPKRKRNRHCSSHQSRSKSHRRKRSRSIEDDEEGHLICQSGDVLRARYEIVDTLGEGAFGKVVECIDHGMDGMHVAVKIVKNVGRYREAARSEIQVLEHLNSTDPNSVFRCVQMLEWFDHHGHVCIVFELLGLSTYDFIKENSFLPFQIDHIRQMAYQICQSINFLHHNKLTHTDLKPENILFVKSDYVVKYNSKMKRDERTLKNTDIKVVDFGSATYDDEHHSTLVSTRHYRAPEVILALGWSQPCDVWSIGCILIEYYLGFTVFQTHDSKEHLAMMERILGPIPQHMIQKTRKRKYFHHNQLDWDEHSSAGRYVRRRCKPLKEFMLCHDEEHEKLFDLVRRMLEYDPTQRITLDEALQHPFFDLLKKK
Sequence of Death-associated protein kinase 3 (Homo sapiens) (O43293 whole entry, looked up): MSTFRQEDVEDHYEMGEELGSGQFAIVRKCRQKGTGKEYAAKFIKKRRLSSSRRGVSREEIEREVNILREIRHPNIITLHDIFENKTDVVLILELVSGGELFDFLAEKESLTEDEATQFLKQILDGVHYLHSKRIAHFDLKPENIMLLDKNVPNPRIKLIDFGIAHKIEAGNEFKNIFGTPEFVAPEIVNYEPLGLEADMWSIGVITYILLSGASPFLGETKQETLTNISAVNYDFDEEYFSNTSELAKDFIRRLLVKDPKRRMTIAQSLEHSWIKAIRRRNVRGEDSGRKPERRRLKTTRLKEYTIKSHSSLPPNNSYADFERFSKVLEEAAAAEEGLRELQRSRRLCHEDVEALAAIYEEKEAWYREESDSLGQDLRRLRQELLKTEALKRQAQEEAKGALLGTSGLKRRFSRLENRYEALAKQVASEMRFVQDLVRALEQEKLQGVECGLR

With `Cn1c2c(c3ccc(Cl)c(Cl)c31)C(C#N)C1(CCN(C(=O)OC(C)(C)C)CC1)NC2=O` (racemic), the ΔTm was 0.3 °C in experiment [1]; -0.2 °C in [2]; 0.6 °C in experiment [3]; 0 °C in experiment [4]; 0.5 °C in [5]; -0.2 °C in [6]. In addition, the ΔTm was determined as 0.6 °C in experiment [7]; 0.2 °C in [8]; 0.8 °C in experiment [9]; 0 °C in experiment [10]; 0.3 °C in experiment [11]; 0.3 °C in [12]. In addition, the ΔTm was -0.2 °C in experiment [13] and 0 °C in experiment [14].

In the case of `Cn1c2c(c3ccc(Cl)c(Cl)c31)C(C#N)C(C)(C)NC2=O` (centres undefined), the ΔTm in experiment [1] was determined as 2.2 °C; in experiment [2] it was 3.4 °C; in experiment [3] it was 5.8 °C; in experiment [4], 4.3 °C; in [5], 4.9 °C; in experiment [6], 5.6 °C. Further, the ΔTm came out at 6.2 °C in experiment [7]; 1.7 °C in experiment [8]; 5.7 °C in experiment [9]; 2 °C in [10]; 2 °C in [11]; 2.2 °C in experiment [12]. In addition, the ΔTm came out at 3.6 °C in experiment [13] and 4.8 °C in [14].

`CC(=O)NCC1c2c(n(C)c3c(Cl)c(Cl)ccc23)C(=O)NC1(C)C` (racemic): the ΔTm in experiment [1] came out at 0.3 °C; in experiment [2], 0.8 °C; in experiment [3] it was 0.9 °C; in [4], 1.4 °C; in experiment [5], 0.7 °C; in experiment [6], 0.2 °C. The ΔTm in experiment [7] was 0.7 °C; in [8] it was 0 °C; in [9], 1.1 °C; in experiment [10], 0.6 °C; in [11], 0.9 °C; in [12], 0.2 °C. Besides, the thermal shift (ΔTm) is 0.7 °C in experiment [13] and 1.6 °C in experiment [14].

Turning to `CCN1CCC2(CC1)NC(=O)c1c(c3ccc(Cl)c(Cl)c3n1C)C2C#N` (racemic), the ΔTm in [1] amounted to 2.1 °C; in experiment [2] it was 4.6 °C; in experiment [3], 1.6 °C; in experiment [4] it was 1.8 °C; in experiment [5], 0.4 °C; in [6], 1.5 °C. Moreover, the ΔTm was found to be 7.1 °C in [7]; 4.5 °C in [8]; 7.4 °C in experiment [9]; 0 °C in [10]; 0.9 °C in experiment [11]; 0.2 °C in [12]. Moreover, the values for the ΔTm in experiment [13] and in experiment [14] were 3.9 °C and 1.1 °C, respectively.

In the case of `Cn1c2c(Cl)c(Cl)ccc2c2cc[nH]c(=O)c21`, the ΔTm came out at 2.3 °C in [1]; 3.4 °C in experiment [2]; 6.2 °C in experiment [3]; 3.2 °C in experiment [4]; 1.6 °C in experiment [5]; 1.4 °C in [6]. For the same molecule, the ΔTm in [7] is 3.6 °C; in experiment [8] it was 1.2 °C; in experiment [9], 4 °C; in experiment [10], 6.4 °C; in experiment [11], 4.1 °C; in [12] it was 4.6 °C. For the same molecule, the figures for the ΔTm in [13] and in experiment [14] were 2.9 °C and 3.6 °C, respectively.

For `Cn1c2c(Cl)c(Cl)ccc2c2cn[nH]c(=O)c21`, the ΔTm in [1] was determined as 1.2 °C; in [2] it was 4 °C; in experiment [3] it was 3.5 °C; in experiment [4], 0.9 °C; in experiment [5], 3.1 °C; in [6], 4.6 °C. In addition, the ΔTm in [7] is 2.3 °C; in [8] it was 1.2 °C; in experiment [9], 1.6 °C; in experiment [10], 5.5 °C; in experiment [11] it was 1.6 °C; in experiment [12] it was 3.9 °C. For the same molecule, the results for the ΔTm in experiment [13] and in experiment [14] were 1.6 °C and 2.2 °C, respectively.
